Test results published in paper PMC6778631 (Cancer Science, 2019).
Changes are numbered by the printed parent chain.

Key:
[1] = molecular target: T1, IDH2‐R172K (Homo sapiens, UniProt P48735, R172K); assay: Cellular thermal shift assay in U-87 MG cells; format: binding; settings: 1 h treatment
T1 sequence (P48735 40-452 R172K): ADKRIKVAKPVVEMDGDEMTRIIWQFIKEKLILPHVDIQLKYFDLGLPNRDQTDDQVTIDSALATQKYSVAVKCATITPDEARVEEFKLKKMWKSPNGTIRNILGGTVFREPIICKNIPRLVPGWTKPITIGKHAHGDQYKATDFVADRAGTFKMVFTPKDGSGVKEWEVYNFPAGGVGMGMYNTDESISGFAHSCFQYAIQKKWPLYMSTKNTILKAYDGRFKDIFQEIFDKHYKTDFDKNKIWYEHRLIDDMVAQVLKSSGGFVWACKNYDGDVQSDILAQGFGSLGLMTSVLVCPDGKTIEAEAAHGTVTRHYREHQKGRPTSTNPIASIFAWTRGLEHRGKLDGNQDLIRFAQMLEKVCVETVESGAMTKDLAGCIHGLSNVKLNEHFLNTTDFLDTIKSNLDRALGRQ

[2] = molecular target: T2, IDH2‐WT (Homo sapiens, UniProt P48735); assay: Cell-based enzyme assay, lysates of U-87 MG/IDH2-WT cells; format: biochemical
T2 sequence (P48735 40-452): T1 sequence (P48735 40-452 R172K) with K133R

[3] = tested on: TF‐1/IDH2‐R172K cells; assay: Cell proliferation assay; format: cell-based, human; settings: 7 d + 7 d without hGM-CSF
[4] = molecular target: T1, IDH2‐R172K; assay: Cell-based enzyme assay, lysates of U-87 MG/IDH2-R172K cells; format: biochemical
[5] = molecular target: T3, wild‐type IDH2 (Homo sapiens, UniProt P48735); assay: Cellular thermal shift assay in U-87 MG cells; format: binding; settings: 1 h treatment
T3 sequence (P48735 40-452): T1 sequence (P48735 40-452 R172K) with K133R

[6] = tested on: TF‐1/IDH2‐R172K cells; assay: Cell-based inhibition of 2-HG production; settings: Homo sapiens, 72 h, read-out: IC50, anti-2-HG activity
[7] = tested on: TF‐1/IDH2‐R140Q cells; assay: Cell-based inhibition of 2-HG production; settings: Homo sapiens, 72 h, read-out: IC50, anti-2-HG activity
[8] = molecular target: T4, IDH2‐R140Q (Homo sapiens, UniProt P48735, R140Q); assay: Cellular thermal shift assay in U-87 MG cells; format: binding; settings: 1 h treatment
T4 sequence (P48735 40-452 R140Q): T1 sequence (P48735 40-452 R172K) with R101Q, K133R

[9] = tested on: TF‐1/IDH2‐R140Q cells; assay: Erythroid differentiation under EPO, HBG mRNA by qRT-PCR; format: cell-based, human; settings: 7 d + 7 d EPO
Procedure, shortened: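 TF-1 cells carrying doxycycline-inducible IDH2-R140Q got test compound for 7 d in RPMI-1640, 10% FBS, 2 ng/mL hGM-CSF. GM-CSF was then replaced by EPO (2 IU/mL) for another 7 d with compound present. HBG mRNA was measured in cell pellets by SYBR qRT-PCR, with GAPDH primers also used. Means ± SD of triplicates.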

[10] = molecular target: IDH1‐R132C (Homo sapiens, UniProt O75874, R132C); assay: Cell-based enzyme assay, lysates of U-87 MG/IDH1-R132C cells; format: biochemical
[11] = molecular target: T5, IDH2‐R140Q‐Q316A (Homo sapiens, UniProt P48735, Q316A/R140Q); assay: Cellular thermal shift assay in U-87 MG/IDH2-R140Q-Q316A cells; format: binding; settings: 1 h treatment
T5 sequence (P48735 40-452 R140Q/Q316A): T1 sequence (P48735 40-452 R172K) with R101Q, K133R, Q277A

[12] = molecular target: IDH1‐R132H (Homo sapiens, UniProt O75874, R132H); assay: Cell-based enzyme assay, lysates of U-87 MG/IDH1-R132H cells; format: biochemical
[13] = tested on: TF‐1/IDH2‐R140Q cells; assay: Cell proliferation assay; format: cell-based, human; settings: 7 d + 7 d without hGM-CSF
[14] = molecular target: IDH1‐WT (Homo sapiens, UniProt O75874); assay: Cell-based enzyme assay, lysates of U-87 MG/IDH1-WT cells; format: biochemical
[15] = tested on: U‐87 MG/IDH2‐R140Q cells; assay: Cell-based inhibition of 2-HG production; settings: Homo sapiens, 72 h, read-out: Inhibition of 2-HG production
[16] = tested on: TF‐1/IDH2‐R172K cells; assay: Erythroid differentiation under EPO, HBG mRNA by qRT-PCR; format: cell-based, human; settings: 7 d + 7 d EPO
[17] = molecular target: T4, IDH2‐R140Q; assay: Cell-based enzyme assay, lysates of U-87 MG/IDH2-R140Q cells; format: biochemical; settings: IC50, inhibition of IDH2-R140Q enzymatic activity

Chain of IDH1‐R132H (O75874 whole entry R132H): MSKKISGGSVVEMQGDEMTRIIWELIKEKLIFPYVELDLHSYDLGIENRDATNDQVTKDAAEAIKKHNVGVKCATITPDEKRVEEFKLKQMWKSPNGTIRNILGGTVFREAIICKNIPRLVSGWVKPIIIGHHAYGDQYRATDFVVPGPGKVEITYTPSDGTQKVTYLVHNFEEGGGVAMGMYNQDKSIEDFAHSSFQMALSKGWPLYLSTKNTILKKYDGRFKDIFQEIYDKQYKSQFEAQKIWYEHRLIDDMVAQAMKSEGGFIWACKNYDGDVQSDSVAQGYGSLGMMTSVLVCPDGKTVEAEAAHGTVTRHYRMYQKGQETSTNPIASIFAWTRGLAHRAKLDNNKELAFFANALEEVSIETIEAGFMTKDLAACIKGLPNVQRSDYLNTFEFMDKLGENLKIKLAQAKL
Chain of IDH1‐WT (O75874 whole entry): as the sequence (O75874 whole entry R132H) above, with H132R counted along it
Chain of IDH1‐R132C (O75874 whole entry R132C): as the sequence (O75874 whole entry R132H) above, with H132C counted along it

Thermal stabilization of IDH2-R172K (CETSA) [1]: weak thermal‐stabilization effect
Inhibitory effect on IDH2-WT enzymatic activity [2]: no apparent inhibitory effects
IC50 [4]: 625 ± 146 nM
Thermal stabilization of wild-type IDH2 (CETSA) [5]: Neither TQ05310 nor AG‐221 stabilized
IC50 [6]: 732 ± 331 nM
IC50 [7]: 24.7 ± 2.3 nM
Thermal stabilization of IDH2-R140Q (CETSA) [8]: apparent thermal‐stabilization effect
Inhibitory effect on IDH1-R132C enzymatic activity [10]: no apparent inhibitory effects
Thermal stabilization in U-87 MG/IDH2-R140Q-Q316A cells (CETSA) [11]: lost
Inhibitory effect on IDH1-R132H enzymatic activity [12]: no apparent inhibitory effects
Inhibitory effect on IDH1-WT enzymatic activity [14]: no apparent inhibitory effects
IC50 [17]: 229 ± 23.2 nM
Structure (SMILES): CC(C)(O)CNc1nc(Nc2ccnc(C(F)(F)F)c2)nc(-c2cccc(C(F)(F)F)n2)n1 [AG‐221, enasidenib]
Effect on cell proliferation (MTT) [3]: did not significantly inhibit proliferation
Effect on HBG levels (cell differentiation) [9]: increased HBG
Effect on cell proliferation (MTT) [13]: did not significantly inhibit proliferation
inhibition at 0.2 µM [15]: 67.3%
Effect on HBG levels (cell differentiation) [16]: increased HBG only in TF‐1/IDH2‐R140Q cells
